One assay concerns SK-OV-3. Put plainly: Cytotoxicity against human SKOV3 cells after 48 hrs by MTT assay. In kind it is functional, cell-based. The conditions noted are these: SK-OV-3, 48 h. (In general: Tetrazolium assays rely on reduction of a dye to a coloured formazan, in cell work by metabolically active cells.)
The test system of another assay is HeLa. Description: Cytotoxicity against human HeLa cells after 48 hrs by MTT assay. The assay is classed as functional, cell-based.
For assay [1], the target named is Tyrosine-protein kinase JAK2 (Homo sapiens) (UniProt O60674). Put plainly: Inhibition of recombinant JAK2 at 20 uM.
Tyrosine-protein kinase JAK2 (Homo sapiens), sequence (O60674 whole entry): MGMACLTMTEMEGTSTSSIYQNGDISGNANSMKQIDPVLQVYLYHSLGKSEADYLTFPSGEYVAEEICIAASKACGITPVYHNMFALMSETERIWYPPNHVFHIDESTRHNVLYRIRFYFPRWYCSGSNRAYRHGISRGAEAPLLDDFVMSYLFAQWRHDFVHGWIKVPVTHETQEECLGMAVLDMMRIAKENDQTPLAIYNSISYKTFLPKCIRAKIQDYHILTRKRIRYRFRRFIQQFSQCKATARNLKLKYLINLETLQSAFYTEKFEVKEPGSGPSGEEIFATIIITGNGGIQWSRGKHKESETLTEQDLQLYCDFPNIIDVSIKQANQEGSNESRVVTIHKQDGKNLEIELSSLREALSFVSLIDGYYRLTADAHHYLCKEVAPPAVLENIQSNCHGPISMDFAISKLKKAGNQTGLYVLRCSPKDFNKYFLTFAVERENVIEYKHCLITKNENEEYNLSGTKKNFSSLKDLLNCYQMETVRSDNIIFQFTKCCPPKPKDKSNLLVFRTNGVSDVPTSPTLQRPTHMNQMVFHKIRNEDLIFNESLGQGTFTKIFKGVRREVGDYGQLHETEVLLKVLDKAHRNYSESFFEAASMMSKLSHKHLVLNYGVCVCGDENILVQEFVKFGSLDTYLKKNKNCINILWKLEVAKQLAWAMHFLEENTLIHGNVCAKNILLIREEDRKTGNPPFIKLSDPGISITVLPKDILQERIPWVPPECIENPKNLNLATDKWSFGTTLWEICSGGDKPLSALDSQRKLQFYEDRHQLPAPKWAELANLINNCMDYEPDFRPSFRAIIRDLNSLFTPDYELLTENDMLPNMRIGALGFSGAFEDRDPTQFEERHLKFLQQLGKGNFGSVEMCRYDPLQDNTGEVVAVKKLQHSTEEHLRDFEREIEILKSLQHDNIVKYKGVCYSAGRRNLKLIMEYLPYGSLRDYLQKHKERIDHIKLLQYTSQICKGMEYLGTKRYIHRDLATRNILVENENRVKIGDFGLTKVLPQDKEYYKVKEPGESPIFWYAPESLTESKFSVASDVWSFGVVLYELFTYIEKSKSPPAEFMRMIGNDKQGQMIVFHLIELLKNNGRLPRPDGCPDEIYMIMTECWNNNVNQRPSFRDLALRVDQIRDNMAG
Assay [2] has as its system HT-29. Put plainly: Cytotoxicity against human HT-29 cells after 48 hrs by MTT assay. In kind it is functional, cell-based. The conditions noted are these: HT-29, 48 h.
In assay [3] the target is Tyrosine-protein kinase JAK2 (Homo sapiens) (UniProt O60674). Description: Inhibition of IL-6-induced JAK2 phosphorylation in human HT-29 cells by Western blotting. The assay is classed as cell-based. In short, it runs like this:
(§1)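 HT-29 cells treated with IL-6 for 0.5 h, then compound (10, 20 µM or 50, 100 µM); lysed in ice-cold Hepes/Triton X-100 buffer with protease/phosphatase inhibitors, 30–40 µg protein immunoblotted for JAK2 and p-JAK2, ECL detection, GAPDH control; densitometry as % of control, three independent experiments.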
On the technique in general: In western blotting, separated proteins are transferred to a membrane and probed.

For assay [4] the target is unchanged. Description: Inhibition of human JAK2-mediated IL6-induced Stat3-STAT3-dependent luciferase activity in human HT-29 cells at 5 to 20 uM by Western blotting. The assay is classed as cell-based. Particulars: in the assay text read “by luciferase reporter gene assay” for “by Western blotting”. In short, it runs like this: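 HT-29 cells co-transfected with pSTAT3-Luc and phRL-TK; after 24 h serum-starved overnight, treated 1 h with compound at varying concentrations and stimulated with IL-6 (20 ng/mL); dual luciferase readout normalised to Renilla; three independent experiments, Student's t-test.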

Assay [5] concerns HT-29. Description: Induction of cell cycle arrest in human HT-29 cells assessed as increase accumulation at G2/M phase at 5 to 20 uM after 24 hrs by flow cytometry. The assay is classed as functional, cell-based. In short, it runs like this: (§2)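 HT-29 cells grown to 70–80% confluence, treated at 5, 10 and 20 µM for 24 h, fixed in 70% ethanol 1 h on ice, stained with propidium iodide (50 µg/mL) plus RNase A for 30 min in the dark at room temperature, DNA content by flow cytometry; means of three independent experiments, Student's t-test.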
(In general: Flow cytometry measures light scatter and fluorescence of single cells or particles in a stream.)

Assay [6] relates to HT-29. Description: Induction of cell cycle arrest in human HT-29 cells assessed as decrease in accumulation at G1 phase at 5 to 20 uM after 24 hrs by flow cytometry. In kind it is functional, cell-based. In short, it runs like this: as §2
For assay [7], the target named is Tyrosine-protein kinase JAK2 (Homo sapiens) (UniProt O60674). Description: Inhibition of IL-6-induced JAK2 phosphorylation in human HT-29 cells at 10 to 20 uM by Western blotting. In kind it is cell-based. In short, it runs like this: as §1
Assay [8] shares this target. Put plainly: Inhibition of IL-6-induced JAK2 phosphorylation in human HT-29 cells at 50 to 100 uM by Western blotting. The assay is classed as cell-based. In short, it runs like this:
as §1

Assay [9] has as its system HT-29. Put plainly: Cytotoxicity against human HT-29 cells upto 25 uM after 48 hrs by MTT assay. In kind it is functional, cell-based. In short, it runs like this: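 MTT assay: cells seeded at 1 × 10⁵ cells/mL in RPMI-1640 with 10% FBS, compounds added after 24 h at various concentrations and exposed 48 h; MTT (5 mg/mL stock in PBS) added for 4 h, formazan dissolved in DMSO, absorbance read at 540 nm. Cells cultured in RPMI-1640, 10% FBS, 37 °C, 5% CO₂.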

In assay [10] the test system is HT-29. Description: Induction of cell cycle arrest in human HT-29 cells assessed as increase accumulation at G2/M phase at 10 to 30 uM after 48 hrs by flow cytometry. The assay is classed as functional, cell-based. In short, it runs like this:
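HT-29 cells at 70–80% confluence treated at 10, 20 and 30 µM for 48 h, ethanol-fixed (70%, 1 h on ice), propidium iodide stained with RNase A, DNA content analysed by flow cytometry; three independent experiments, Student's t-test versus untreated control.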

In assay [11] the target is Tyrosine-protein kinase JAK2 (Mus musculus) (UniProt Q62120). Description: Inhibition of IL-6-induced JAK2 phosphorylation in mouse embryonic stem cells at 20 uM by Western blotting. The assay is classed as cell-based. In short, it runs like this:
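Mouse embryonic stem cells pretreated with IL-6, then exposed to compound; p-JAK2 level assessed by Western blotting.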

SMILES strings stand for the structures. Active and inactive are the calls of the source. The calls are words filed in the database; no cut-off is given here. Bounds are passed on as bounds.

From ChEMBL document CHEMBL1641459, “Virtual screening and synthesis of quinazolines as novel JAK2 inhibitors” (Bioorg Med Chem, 2011) come the findings set out here.

The IC50 is the midpoint of a concentration-inhibition curve. The low end stands for higher potency, the high end for lower potency. As usually defined, the inhibition is the relative decrease from the control value, in per cent.

Tyrosine-protein kinase JAK2 (Mus musculus), sequence (Q62120 whole entry): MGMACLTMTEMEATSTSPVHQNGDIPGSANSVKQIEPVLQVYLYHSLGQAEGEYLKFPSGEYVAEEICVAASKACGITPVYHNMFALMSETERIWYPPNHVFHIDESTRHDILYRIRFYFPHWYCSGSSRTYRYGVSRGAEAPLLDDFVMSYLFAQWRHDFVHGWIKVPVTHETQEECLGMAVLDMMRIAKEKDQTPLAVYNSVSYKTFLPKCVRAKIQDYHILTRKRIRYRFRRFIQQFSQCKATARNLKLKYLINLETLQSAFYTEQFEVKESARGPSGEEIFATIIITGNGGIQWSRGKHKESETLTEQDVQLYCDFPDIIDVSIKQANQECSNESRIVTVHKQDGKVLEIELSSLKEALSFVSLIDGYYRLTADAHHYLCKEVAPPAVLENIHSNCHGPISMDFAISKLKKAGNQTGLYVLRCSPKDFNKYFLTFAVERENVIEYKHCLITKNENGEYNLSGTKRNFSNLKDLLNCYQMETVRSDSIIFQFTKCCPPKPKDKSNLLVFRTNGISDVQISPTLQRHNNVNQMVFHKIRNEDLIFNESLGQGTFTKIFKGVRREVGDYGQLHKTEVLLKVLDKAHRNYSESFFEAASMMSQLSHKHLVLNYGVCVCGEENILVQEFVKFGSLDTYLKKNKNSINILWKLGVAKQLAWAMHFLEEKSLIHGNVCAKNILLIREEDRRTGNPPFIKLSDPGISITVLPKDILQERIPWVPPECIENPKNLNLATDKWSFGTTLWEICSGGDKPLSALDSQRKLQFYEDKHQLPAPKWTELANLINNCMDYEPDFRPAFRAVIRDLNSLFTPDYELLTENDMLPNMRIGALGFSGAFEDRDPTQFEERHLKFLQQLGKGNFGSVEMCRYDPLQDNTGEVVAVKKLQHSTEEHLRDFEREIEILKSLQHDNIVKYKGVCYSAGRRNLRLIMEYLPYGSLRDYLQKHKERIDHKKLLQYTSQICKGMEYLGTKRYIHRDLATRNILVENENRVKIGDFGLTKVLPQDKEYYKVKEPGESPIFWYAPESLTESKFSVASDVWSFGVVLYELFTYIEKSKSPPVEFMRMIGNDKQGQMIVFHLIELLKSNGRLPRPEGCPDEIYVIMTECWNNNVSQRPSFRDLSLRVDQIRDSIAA

For the molecule `COc1ccc(Nc2ncnc3cc(OC)c(OC)cc23)cc1`, in the assay with SK-OV-3, the IC50 was > 100 µM.
On to `COc1cccc(Nc2ncnc3cc(OC)c(OC)cc23)c1`, for which the IC50 in the assay on HeLa, with SK-OV-3 and with HT-29 [2] was > 100 µM each time. In addition, the inhibition in assay [1] came out at 29.4%.
Take `COc1cc2ncnc(Nc3cccc4ccccc34)c2cc1OC`: the concentration for half-maximal inhibition (IC50) is 8.02 µM in the assay on HeLa, 16.7 µM in the assay on SK-OV-3 and 7.65 µM in the assay on HT-29 [2]. Also, the inhibition is 43% in assay [1] and “Dose-dependent effect” in assay [3]. The inhibition entry in assay [4] was “Active”. Further, the result in the assay with HT-29 [5] and in the assay on HT-29 [6] was Active.
Take `COc1cc2ncnc(Nc3ccccc3C)c2cc1OC`: the concentration for half-maximal inhibition (IC50) with HeLa, in the assay with SK-OV-3 and with HT-29 [2] was > 100 µM in each case. Further, in [1], the inhibition is 10.6%.
In the case of `COc1cc2ncnc(Nc3cccc(O)c3)c2cc1OC`, the IC50 with HeLa worked out at 43.9 µM; in the assay with SK-OV-3, 37.5 µM; in the assay on HT-29 [2], 59.7 µM. Besides, in [1], the inhibition worked out at 23.8%.
For the molecule `COc1ccc(CCNc2ncnc3cc(OC)c(OC)cc23)cc1OC`, the IC50 in the assay on HeLa, with SK-OV-3 and with HT-29 [2] was > 100 µM each time. Besides, in assay [1], the inhibition stood at 25.3%.
For `COCCNc1ncnc2cc(OC)c(OC)cc12`, the IC50 in the assay with HeLa, with SK-OV-3 and in the assay with HT-29 [2] was > 100 µM each time. Besides, the inhibition in assay [1] is 38%.
With `COc1cc2ncnc(NCCN3CCOCC3)c2cc1OC`, the 50% inhibitory concentration (IC50) in the assay with HeLa, with SK-OV-3 and in the assay on HT-29 [2] was > 100 µM in each case. The inhibition in assay [1] stood at 29.5%.
As to `COc1cc2ncnc(Nc3ccc(O)cc3)c2cc1OC`, the IC50 with HeLa came out at 51.5 µM; with SK-OV-3, 74.6 µM; with HT-29 [2] it was 93 µM. Moreover, the inhibition in assay [1] is 33.1%.
Take `COc1cc2ncnc(Nc3nc4c(Cl)cccc4s3)c2cc1OC`: the IC50 in the assay on HeLa, with SK-OV-3 and in the assay with HT-29 [2] was > 100 µM each time. Further, in assay [1], the inhibition is 14.4%.
Regarding `N#C/C(=C\c1ccc(O)c(O)c1)C(=O)NCc1ccccc1`, the figures for the 50% inhibitory concentration (IC50) in the assay on HeLa and in the assay with HT-29 [2] were > 100 µM and 78.5 µM, respectively. Moreover, the inhibition in assay [1] was 55.1%. The inhibition result in [7] is “inactive”. Further, the inhibition entry in [8] was “Active”. Moreover, the result in the assay with HT-29 [9] was inactive. Also, the result in the assay with HT-29 [10] was Active.
For `COc1cc2ncnc(Nc3ccc(Br)cc3)c2cc1OC`, the inhibition in assay [1] amounted to 29.3%. Also, the IC50 in the assay with SK-OV-3 and with HT-29 [2] was > 100 µM in each case.
As for `COc1cc2ncnc(Nc3ccc(C)cc3)c2cc1OC`, the figures for the IC50 in the assay on HeLa, in the assay on SK-OV-3 and with HT-29 [2] were 99.5 µM, 91.9 µM and 57.9 µM, respectively. In [1], the inhibition worked out at 18.4%.
`COc1cc2ncnc(NN3CCOCC3)c2cc1OC`: the IC50 in the assay with HeLa, in the assay with SK-OV-3 and in the assay with HT-29 [2] was > 100 µM each time. In addition, the inhibition in assay [1] was found to be 44.4%. In addition, the inhibition entry in [11] is “Active”.
